Values after ≈ are worked out from the molar mass of the structure shown.
What was measured:
Format in all cases: functional
Staphylococcus aureus [1] = test: Antibacterial activity against Staphylococcus aureus CCM 4516/08 after 24 hrs by microbroth dilution method; conditions: CCM 4516/08, 24 h
Method in brief: (§1)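 Microbroth dilution modified per M07-A07 in Mueller-Hinton broth, pH 7.4 (±0.2). Inoculum in sterile water adjusted to 0.5 McFarland. MIC taken as growth reduction of at least 90% (IC90) versus control, read visually and at 540 nm after 24 and 48 h incubation in the dark.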

Staphylococcus aureus [2] = test: Antibacterial activity against Staphylococcus aureus CCM 4516/08 after 48 hrs by microbroth dilution method; conditions: CCM 4516/08, 48 h
Method in brief: (§2)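 Microdilution broth method modified after M07-A07 in Mueller-Hinton broth adjusted to pH 7.4 (±0.2). Inoculum prepared in sterile water to 0.5 McFarland (1.5 × 10^8 CFU/mL). MIC taken as growth reduction versus control (IC95 per table header), read visually and spectrophotometrically at 540 nm after 24 and 48 h incubation in the dark.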

Staphylococcus aureus [3] = test: Antibacterial activity against methicillin-resistant Staphylococcus aureus H 5996/08 after 24 hrs by microbroth dilution method; conditions: H 5996/08, 24 h; method in brief: as §2
Staphylococcus aureus [4] = test: Antibacterial activity against methicillin-resistant Staphylococcus aureus H 5996/08 after 48 hrs by microbroth dilution method; conditions: H 5996/08, 48 h; method in brief: as §2
[5] = system: Staphylococcus epidermidis; test: Antibacterial activity against Staphylococcus epidermidis H 6966/08 after 24 hrs by microbroth dilution method; conditions: H 6966/08, 24 h; method in brief: as §1
[6] = system: Staphylococcus epidermidis; test: Antibacterial activity against Staphylococcus epidermidis H 6966/08 after 48 hrs by microbroth dilution method; conditions: H 6966/08, 48 h; method in brief: as §1
Enterococcus sp. [7] = test: Antibacterial activity against Enterococcus sp. J 14365/08 after 24 hrs by microbroth dilution method; conditions: J 14365/08, 24 h; method in brief: as §1
Enterococcus sp. [8] = test: Antibacterial activity against Enterococcus sp. J 14365/08 after 48 hrs by microbroth dilution method; conditions: J 14365/08, 48 h; method in brief: as §1
Escherichia coli [9] = test: Antibacterial activity against Escherichia coli CCM 4517 after 24 hrs by microbroth dilution method; conditions: CCM 4517, 24 h; method in brief: as §1
Escherichia coli [10] = test: Antibacterial activity against Escherichia coli CCM 4517 after 48 hrs by microbroth dilution method; conditions: CCM 4517, 48 h; method in brief: as §1
Klebsiella pneumoniae [11] = test: Antibacterial activity against Klebsiella pneumoniae D 11750/08 after 24 hrs by microbroth dilution method; conditions: D 11750/08, 24 h; method in brief: as §1
Klebsiella pneumoniae [12] = test: Antibacterial activity against Klebsiella pneumoniae D 11750/08 after 48 hrs by microbroth dilution method; conditions: D 11750/08, 48 h; method in brief: as §1
Klebsiella pneumoniae [13] = test: Antibacterial activity against ESBL-positive Klebsiella pneumoniae J 14368/08 after 24 hrs by microbroth dilution method; conditions: J 14368/08, 24 h; method in brief: as §1
Klebsiella pneumoniae [14] = test: Antibacterial activity against ESBL-positive Klebsiella pneumoniae J 14368/08 after 48 hrs by microbroth dilution method; conditions: J 14368/08, 48 h; method in brief: as §1
Candida albicans [15] = test: Antifungal activity against Candida albicans ATCC 44859 after 24 hrs by microbroth dilution method; conditions: ATCC 44859, 24 h
Candida albicans [16] = test: Antifungal activity against Candida albicans ATCC 44859 after 48 hrs by microbroth dilution method; conditions: ATCC 44859, 48 h
Candida tropicalis [17] = test: Antifungal activity against Candida tropicalis 156 after 24 hrs by microbroth dilution method; conditions: Candida tropicalis, 156, 24 h
Candida tropicalis [18] = test: Antifungal activity against Candida tropicalis 156 after 48 hrs by microbroth dilution method; conditions: Candida tropicalis, 156, 48 h
Pichia kudriavzevii [19] = test: Antifungal activity against Candida krusei E28 after 24 hrs by microbroth dilution method; conditions: E28, 24 h
Pichia kudriavzevii [20] = test: Antifungal activity against Candida krusei E28 after 48 hrs by microbroth dilution method; conditions: E28, 48 h
Nakaseomyces glabratus [21] = test: Antifungal activity against Candida glabrata 20/I after 24 hrs by microbroth dilution method
Nakaseomyces glabratus [22] = test: Antifungal activity against Candida glabrata 20/I after 48 hrs by microbroth dilution method
Trichosporon asahii [23] = test: Antifungal activity against Trichosporon asahii 1188 after 24 hrs by microbroth dilution method; conditions: Trichosporon asahii, 1188, 24 h
Trichosporon asahii [24] = test: Antifungal activity against Trichosporon asahii 1188 after 48 hrs by microbroth dilution method; conditions: Trichosporon asahii, 1188, 48 h
Lichtheimia corymbifera [25] = test: Antifungal activity against Absidia corymbifera 272 after 24 hrs by microbroth dilution method; conditions: Lichtheimia corymbifera, 272, 24 h
Lichtheimia corymbifera [26] = test: Antifungal activity against Absidia corymbifera 272 after 48 hrs by microbroth dilution method; conditions: Lichtheimia corymbifera, 272, 48 h
[27] = system: Trichophyton mentagrophytes; test: Antifungal activity against Trichophyton mentagrophytes 445 after 72 hrs by microbroth dilution method; conditions: Trichophyton mentagrophytes, 445, 72 h
[28] = system: Trichophyton mentagrophytes; test: Antifungal activity against Trichophyton mentagrophytes 445 after 120 hrs by microbroth dilution method; conditions: Trichophyton mentagrophytes, 445, 120 h

| Compound | MIC (Staphylococcus aureus [1]) [µM] | MIC (Staphylococcus aureus [2]) [µM] | MIC (Staphylococcus aureus [3]) [µM] | MIC (Staphylococcus aureus [4]) [µM] | MIC [5] [µM] | MIC [6] [µM] | MIC (Enterococcus sp. [7]) [µM] | MIC (Enterococcus sp. [8]) [µM] | MIC (Escherichia coli [9]) [µM] | MIC (Escherichia coli [10]) [µM] | MIC (Klebsiella pneumoniae [11]) [µM] | MIC (Klebsiella pneumoniae [12]) [µM] | MIC (Klebsiella pneumoniae [13]) [µM] | MIC (Klebsiella pneumoniae [14]) [µM] | MIC (Candida albicans [15]) [µM] | MIC (Candida albicans [16]) [µM] | MIC (Candida tropicalis [17]) [µM] | MIC (Candida tropicalis [18]) [µM] | MIC (Pichia kudriavzevii [19]) [µM] | MIC (Pichia kudriavzevii [20]) [µM] | also measured |
| --- | --- | --- | --- | --- | --- | --- | --- | --- | --- | --- | --- | --- | --- | --- | --- | --- | --- | --- | --- | --- | --- |
| O=C(Nc1ccccc1)Oc1ccc(Cl)cc1C(=O)Nc1ccc(Br)cc1 | ≤ 0.49 | 0.98 (≈ 0.437 µg/mL) | ≤ 0.49 | 0.98 (≈ 0.437 µg/mL) | ≤ 0.49 | 0.98 (≈ 0.437 µg/mL) | 500 (≈ 223 µg/mL) | 500 (≈ 223 µg/mL) | > 500 | > 500 | > 500 | > 500 | > 500 | > 500 | > 500 | > 500 | > 500 | > 500 | 250 (≈ 111 µg/mL) | 250 (≈ 111 µg/mL) | MIC (Nakaseomyces glabratus [21]): 125 µM (≈ 55.7 µg/mL); MIC (Nakaseomyces glabratus [22]): 125 µM (≈ 55.7 µg/mL); MIC (Trichosporon asahii [23]): 125 µM (≈ 55.7 µg/mL); MIC (Trichosporon asahii [24]): 125 µM (≈ 55.7 µg/mL); MIC (Lichtheimia corymbifera [25]): > 500 µM; MIC (Lichtheimia corymbifera [26]): > 500 µM; MIC [27]: 3.9 µM (≈ 1.74 µg/mL); MIC [28]: 3.9 µM (≈ 1.74 µg/mL) |
| O=C(NCCc1ccccc1)Oc1ccc(Cl)cc1C(=O)Nc1ccc(F)cc1 | 7.81 (≈ 3.22 µg/mL) | 15.6 (≈ 6.45 µg/mL) | 15.6 (≈ 6.45 µg/mL) | 62.5 (≈ 25.8 µg/mL) | 15.6 (≈ 6.45 µg/mL) | 15.6 (≈ 6.45 µg/mL) | > 500 | > 500 | > 500 | > 500 | > 500 | > 500 | > 500 | > 500 | 250 (≈ 103 µg/mL) | > 500 | > 500 | > 500 | 125 (≈ 51.6 µg/mL) | > 500 | MIC (Nakaseomyces glabratus [21]): 125 µM (≈ 51.6 µg/mL); MIC (Nakaseomyces glabratus [22]): > 500 µM; MIC (Trichosporon asahii [23]): 125 µM (≈ 51.6 µg/mL); MIC (Trichosporon asahii [24]): > 500 µM; MIC (Lichtheimia corymbifera [25]): > 500 µM; MIC (Lichtheimia corymbifera [26]): > 500 µM; MIC [27]: > 500 µM; MIC [28]: > 500 µM |
| O=C(NCc1ccccc1)Oc1ccc(Cl)cc1C(=O)Nc1ccc(Cl)cc1 | 3.9 (≈ 1.62 µg/mL) | 15.6 (≈ 6.49 µg/mL) | 7.81 (≈ 3.24 µg/mL) | 15.6 (≈ 6.49 µg/mL) | 3.9 (≈ 1.62 µg/mL) | 3.9 (≈ 1.62 µg/mL) | > 125 | > 125 | > 125 | > 125 | 125 (≈ 51.9 µg/mL) | 125 (≈ 51.9 µg/mL) | 62.5 (≈ 26 µg/mL) | 125 (≈ 51.9 µg/mL) | > 125 | > 125 | > 125 | > 125 | 62.5 (≈ 26 µg/mL) | 62.5 (≈ 26 µg/mL) | MIC (Nakaseomyces glabratus [21]): > 125 µM; MIC (Nakaseomyces glabratus [22]): > 125 µM; MIC (Trichosporon asahii [23]): 15.6 µM (≈ 6.49 µg/mL); MIC (Trichosporon asahii [24]): 15.6 µM (≈ 6.49 µg/mL); MIC (Lichtheimia corymbifera [25]): > 125 µM; MIC (Lichtheimia corymbifera [26]): > 125 µM; MIC [27]: 1.95 µM (≈ 0.81 µg/mL); MIC [28]: 1.95 µM (≈ 0.81 µg/mL) |
